Source: ChEMBL document CHEMBL1135789, “Novel structures derived from 2-[[(2-pyridyl)methyl]thio]-1H-benzimidazole as anti-Helicobacter pylori agents, Part 2” (J Med Chem, 2002)
Values after ≈ are worked out from the molar mass of the structure shown.

Experiments:
Helicobacter pylori [1] = assay: Minimum inhibitory concentration against Helicobacter pylori (Helicobacter pylori) ARHp strain 115; assay type: functional
Method in brief: (§1)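 Broth microdilution with two-fold serial dilutions in Brucella broth plus 5% (v/v) heat-inactivated FCS. Strains were pre-grown microaerophilically (5% O2, 10% CO2, 85% N2) on blood agar at 37 °C and passaged twice. The inoculum was a final 10^7 cells/mL.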

Helicobacter pylori [2] = assay: Minimum inhibitory concentration against Helicobacter pylori (Helicobacter pylori) ARHp strain 81; assay type: functional; method in brief: as §1
Helicobacter pylori [3] = assay: Minimum bacterial concentration (MBC) at which maximum growth inhibition against Helicobacter pylori has occurred; assay type: functional
Method in brief: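 Strain ARHp206. Aliquots from microdilution wells showing no growth were plated on trypticase soy agar with 5% sheep blood. The MBC was judged by visual inspection as the concentration giving maximum growth inhibition.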

Mus musculus [4] = assay: AUC (area under curve) after oral dosing by gavage needle at 30 mg/kg in C57BL/6NTac female mice; Not checked; assay type: ADME, organism-based, Plasma; set-up: dose 30 mg/kg, route oral; settings: in vivo
Method in brief: (§2)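 Single oral gavage dose of 30 mg/kg in 85:15 0.5% aqueous hydroxypropylmethylcellulose:PEG-400, given to female C57BL/6NTac mice (6 weeks, 20 g). Plasma was diluted with MeCN to remove proteins, and the parent compound was quantified by LC-MS in single ion recording mode against calibration curves (LLOQ 10-50 ng/mL).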

Mus musculus [5] = assay: Maximum plasma concentration (Cmax) after oral dosing by gavage needle at 30 mg/kg in C57BL/6NTac female mice; Not checked; assay type: ADME, organism-based; set-up: dose 30 mg/kg, route oral; settings: in vivo; method in brief: as §2
Helicobacter pylori [6] = assay: Minimum inhibitory concentration against Helicobacter pylori (Helicobacter pylori) ARHp strain 206; assay type: functional; method in brief: as §1
Helicobacter pylori [7] = assay: Minimum inhibitory concentration against Helicobacter pylori (Helicobacter pylori) ARHp strain 80; assay type: functional; method in brief: as §1
[8] = Maximum plasma concentration (Cmax) after oral dosing by gavage needle at 30 mg/kg in C57BL/6NTac female mice; assay type: ADME, organism-based; set-up: dose 30 mg/kg, route oral; settings: mouse; method in brief: as §2
Mus musculus [9] = assay: AUC (area under curve) after oral dosing by gavage needle at 30 mg/kg in C57BL/6NTac female mice; assay type: ADME, organism-based, Plasma; set-up: dose 30 mg/kg, route oral; settings: in vivo; method in brief: as §2
Mus musculus [10] = assay: Maximum plasma concentration (Cmax) after oral dosing by gavage needle at 30 mg/kg in C57BL/6NTac female mice; Not detected; assay type: ADME, organism-based; set-up: dose 30 mg/kg, route oral; settings: in vivo; method in brief: as §2
Mus musculus [11] = assay: AUC (area under curve) after oral dosing by gavage needle at 30 mg/kg in C57BL/6NTac female mice; Not detected; assay type: ADME, organism-based, Plasma; set-up: dose 30 mg/kg, route oral; settings: in vivo; method in brief: as §2

Row | Structure (SMILES) | MIC (Helicobacter pylori [1]) [µg/mL] | MIC (Helicobacter pylori [2]) [µg/mL] | AUC (Mus musculus [4]) | Cmax (Mus musculus [5]) | MIC (Helicobacter pylori [6]) [µg/mL] | MIC (Helicobacter pylori [7]) [µg/mL] | Cmax [8] [ng/mL] | AUC (Mus musculus [9]) [ng·h/mL] | Cmax (Mus musculus [10]) | AUC (Mus musculus [11]) | MBC (Helicobacter pylori [3]) [µg/mL]
1 | Cc1c(CSc2nc3ccccc3[nH]2)cccc1SCCNS(=O)(=O)c1cccc2cccnc12 | 4 (≈ 7.68 µM) | 8 (≈ 15.4 µM) | Not checked | Not checked | 8 (≈ 15.4 µM) | 4 (≈ 7.68 µM) | – | – | – | – | > 8
2 | Cc1c(CSc2nc3ccccc3[nH]2)cccc1SCCO | 1 (≈ 3.03 µM) | 1 (≈ 3.03 µM) | Not checked | Not checked | 1 (≈ 3.03 µM) | 1 (≈ 3.03 µM) | – | – | – | – | > 8
3 | Cc1c(CSc2nc3ccccc3[nH]2)cccc1SCC(=O)NCc1cccs1 | 0.5 (≈ 1.14 µM) | 1 (≈ 2.27 µM) | – | – | 1 (≈ 2.27 µM) | 0.5 (≈ 1.14 µM) | – | – | Not detected | Not detected | 8 (≈ 18.2 µM)
4 | Cc1c(CSc2nccs2)cccc1SCCOC(=O)Nc1ccccc1 | 0.5 (≈ 1.2 µM) | 0.5 (≈ 1.2 µM) | – | – | 0.5 (≈ 1.2 µM) | 0.5 (≈ 1.2 µM) | 74 | 99 | – | – | 8 (≈ 19.2 µM)
5 | Cc1c(CSc2nc3ccccc3[nH]2)cccc1SCCN | 4 (≈ 12.1 µM) | 8 (≈ 24.3 µM) | Not checked | Not checked | 8 (≈ 24.3 µM) | 4 (≈ 12.1 µM) | – | – | – | – | > 8
6 | Cc1c(CSc2nc3ccccc3[nH]2)cccc1SCC(=O)O | > 16 | > 16 | Not checked | Not checked | > 16 | > 16 | – | – | – | – | > 8
7 | Cc1c(CSc2nc3ccccc3[nH]2)cccc1SCC(=O)NCc1ccccc1 | 1 (≈ 2.31 µM) | 1 (≈ 2.31 µM) | – | – | 1 (≈ 2.31 µM) | 1 (≈ 2.31 µM) | – | – | Not detected | Not detected | 1 (≈ 2.31 µM)
8 | Cc1c(CSc2nc3ccccc3[nH]2)cccc1SCCOC(=O)Nc1ccccc1 | 0.5 (≈ 1.11 µM) | 0.5 (≈ 1.11 µM) | – | – | 0.5 (≈ 1.11 µM) | 0.5 (≈ 1.11 µM) | 906 | 2070 | – | – | 1 (≈ 2.22 µM)
9 | Cc1c(CSc2nc3ccccc3[nH]2)cccc1SCCOC(=O)Nc1ccc(N(C)C)cc1 | 0.5 (≈ 1.01 µM) | 1 (≈ 2.03 µM) | – | – | 1 (≈ 2.03 µM) | 0.5 (≈ 1.01 µM) | 331 | 299 | – | – | > 8
10 | Cc1ncc([N+](=O)[O-])n1CCO [METRONIDAZOLE] | 1 (≈ 5.84 µM) | 1 (≈ 5.84 µM) | Not checked | Not checked | 1 (≈ 5.84 µM) | 8 (≈ 46.7 µM) | – | – | – | – | –
11 | CN(C)[C@@H]1C(O)=C(C(N)=O)C(=O)[C@@]2(O)C(O)=C3C(=O)c4c(O)cccc4[C@@](C)(O)[C@H]3C[C@@H]12 [TETRACYCLINE] | 1 (≈ 2.25 µM) | 1 (≈ 2.25 µM) | – | – | 1 (≈ 2.25 µM) | 1 (≈ 2.25 µM) | – | – | – | – | –

More lines, main results first:

Row | MIC (Helicobacter pylori [1]) [µg/mL] | MIC (Helicobacter pylori [2]) [µg/mL] | AUC (Mus musculus [4]) | Cmax (Mus musculus [5]) | MIC (Helicobacter pylori [6]) [µg/mL] | MIC (Helicobacter pylori [7]) [µg/mL] | Cmax [8] [ng/mL] | AUC (Mus musculus [9]) [ng·h/mL] | Cmax (Mus musculus [10]) | AUC (Mus musculus [11]) | Structure (SMILES) | MBC (Helicobacter pylori [3]) [µg/mL]
12 | 0.5 (≈ 1.11 µM) | 0.5 (≈ 1.11 µM) | – | – | 0.5 (≈ 1.11 µM) | 0.5 (≈ 1.11 µM) | 140 | 283 | – | – | Cc1c(CSc2nc3ccccc3[nH]2)cccc1SCCNC(=O)Nc1ccccc1 | 8 (≈ 17.8 µM)
13 | 0.25 (≈ 0.521 µM) | 0.5 (≈ 1.04 µM) | – | – | 0.5 (≈ 1.04 µM) | 0.25 (≈ 0.521 µM) | 797 | 1630 | – | – | COc1cccc(NC(=O)OCCSc2cccc(CSc3nc4ccccc4[nH]3)c2C)c1 | 8 (≈ 16.7 µM)
14 | 0.25 (≈ 0.609 µM) | 0.5 (≈ 1.22 µM) | Not checked | Not checked | 0.5 (≈ 1.22 µM) | 0.25 (≈ 0.609 µM) | – | – | – | – | Cc1c(CSc2ccncc2)cccc1SCCOC(=O)Nc1ccccc1 | 8 (≈ 19.5 µM)
15 | 0.25 (≈ 0.607 µM) | 0.5 (≈ 1.21 µM) | – | – | 0.5 (≈ 1.21 µM) | 0.25 (≈ 0.607 µM) | 57 | 135 | – | – | Cc1c(CSc2nc3ccccc3[nH]2)cccc1SCC(=O)N1CCCCC1 | > 8
16 | 0.25 (≈ 0.515 µM) | 0.5 (≈ 1.03 µM) | – | – | 0.5 (≈ 1.03 µM) | 0.25 (≈ 0.515 µM) | 398 | 1130 | – | – | Cc1c(CSc2nc3ccccc3[nH]2)cccc1SCCOC(=O)Nc1ccc(F)c(F)c1 | 8 (≈ 16.5 µM)
17 | 0.25 (≈ 0.574 µM) | 0.5 (≈ 1.15 µM) | – | – | 0.5 (≈ 1.15 µM) | 0.25 (≈ 0.574 µM) | 471 | 271 | – | – | Cc1c(CSc2nc3ccccc3[nH]2)cccc1SCCNC(=O)c1cnccn1 | > 8
18 | 0.06 (≈ 0.164 µM) | 0.06 (≈ 0.164 µM) | Not checked | Not checked | 0.12 (≈ 0.328 µM) | 0.06 (≈ 0.164 µM) | – | – | – | – | CC1(C)S[C@@H]2[C@H](NC(=O)[C@H](N)c3ccc(O)cc3)C(=O)N2[C@H]1C(=O)O [AMOXICILLIN] | –
19 | < 0.06 | < 0.06 | – | – | < 0.06 | < 0.06 | 1000 | 1770 | – | – | CC[C@H]1OC(=O)[C@H](C)[C@@H](O[C@H]2C[C@@](C)(OC)[C@@H](O)[C@H](C)O2)[C@H](C)[C@@H](O[C@@H]2O[C@H](C)C[C@H](N(C)C)[C@H]2O)[C@](C)(OC)C[C@@H](C)C(=O)[C@H](C)[C@@H](O)[C@]1(C)O [CLARITHROMYCIN] | –
